High-throughput results as filed in PubChem BioAssay.
CSC inhib – blocks cancer stem cells. 300,000 compounds, 1.1% hits. cancer stem cell-like cells viability, luminescence. inhibition, % at 7.5 µM; in the data active means inhibition above about 75%; inconclusive means no clear call, values can overlap the other calls; tested in HMLE shEcad cells
FN deposition inh – fibronectin deposition inhibition. 350,000 compounds, 0.086% hits. inhibition, % at 12.6 µM. AH1F fibroblasts, Alexa488-fibronectin deposition fluorescence, overnight;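 active means mean inhibition across replicates of 30% or more, regardless of how many single replicates reach that level; inconclusive means mean under 30% yet at least half of replicates reach 30%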
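material = AH1F fibroblast monolayer depositing Alexa488-labelled fibronectin into matrix | amount = 10000 AH1F cells/well | buffer or medium = DMEM plus 2% serum, read in PBS | incubation = 1 h cell adhesion before compound, then overnight fibronectin incubation | detection = fluorescence at 485 nm excitation, 525 nm emission | evaluation = percent inhibition as loss of matrix-bound fibronectin fluorescence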
SKKanGAS inh – blocks kanamycin growth of S. pyogenes SKKanGAS strain | BacTiter-Glo, 6 h | 300,000 compounds, 1.3% hits | inhibition, % at 7.5 µM;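 active means mean replicate score, as percent of positive control median, at least 50; inconclusive means mean below 50 but one replicate at or above 50; inactive means mean and every replicate below 50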;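 further: strain carries kanamycin resistance gene driven by streptokinase promoter and grows in 40 µg/ml kanamycin; loss of luminescence reflects streptokinase promoter inhibition or plain growth inhibition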
PglD DTNB – PglD (C. jejuni) enzyme inhibition | 360,000 compounds, 0.098% hits | AID 602405 | inhibition, % at 12.5 µM | purified PglD enzyme, DTNB colorimetric CoA detection; in the data active means inhibition above about 16%, passing the limit was not always enough; inconclusive means no clear call, values can overlap the other calls
PfHsp90 yeast 2 – growth inhibition of yeast expressing Plasmodium Hsp90; S. cerevisiae expressing PfHsp90, BacTiter-Glo ATP, 48 h; yeast lacking PDR1 and PDR3 efflux regulators; 310,000 compounds, 0.32% hits; inhibition, % at 9.4 µM;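 active means every replicate shows inhibition above about 80%, whatever the replicate mean, limit read from the data; inconclusive means mean inhibition reaches the set limit but some replicate falls short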
Rtt109 HAT inh – C. albicans Rtt109 histone acetyltransferase inhibition; inhibition, % at 34.9 µM; 330,000 compounds, 0.16% hits; purified Rtt109/Vps75, ThioGlo CoA-SH fluorescence, 4 h; AID 540336;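 active means inhibition of at least 50% in every replicate; inconclusive means best replicate reaches 50% inhibition but some replicates fall short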
Target sequence (Q5AAJ8 whole entry, looked up): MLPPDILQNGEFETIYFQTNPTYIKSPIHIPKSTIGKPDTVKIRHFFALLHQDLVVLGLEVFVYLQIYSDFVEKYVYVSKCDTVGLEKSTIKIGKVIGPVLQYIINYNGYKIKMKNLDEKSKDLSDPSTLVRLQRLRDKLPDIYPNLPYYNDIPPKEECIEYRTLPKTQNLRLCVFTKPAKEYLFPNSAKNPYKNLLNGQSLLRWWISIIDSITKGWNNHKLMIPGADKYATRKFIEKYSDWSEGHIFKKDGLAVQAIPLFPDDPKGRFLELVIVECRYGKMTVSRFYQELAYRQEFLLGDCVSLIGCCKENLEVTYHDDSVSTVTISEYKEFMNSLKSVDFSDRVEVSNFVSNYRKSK
A number is an active result; - = inactive; ? = inconclusive; . = no result shown. Sampled rows, rich in hits. Any-hit rate of the full collection: about 1.7%.

SMILES	CSC inhib	FN deposition inh	SKKanGAS inh	PglD DTNB	PfHsp90 yeast 2	Rtt109 HAT inh
Cc1noc(C)c1COc1cccc(C(=O)Nc2ccc(OCc3ccccc3)cc2)c1	98	.	-	-	-	-
CCc1ccc(OCC(=O)NC(NC(=S)Nc2ccccc2C)C(Cl)(Cl)Cl)cc1 (centres undefined)	-	-	-	-	-	-
CNC[C@@H](CC1CCCCC1)NC[C@H](CC(C)C)NCCc1cccc(C(F)(F)F)c1	111	62	88	-	-	-
CCOc1ccc2[nH]c(C(=O)N/N=C/c3ccc(OC)cc3)cc2c1	-	.	-	-	-	-
CC(C)CC(c1nnnn1Cc1ccco1)N1CCN(c2cccc(Cl)c2)CC1 (centres undefined)	110	.	-	-	-	-
Cc1cccc(/C=C/C(=O)c2ccc([N+](=O)[O-])o2)c1	-	65	56	-	103	-
COc1cccc(NC(=O)N(C)C[C@H]2Oc3ncc(/C=C/c4ccccc4)cc3C(=O)N([C@H](C)CO)C[C@H]2C)c1	.	.	.	-	.	.
O=C(CNC(=O)c1ccc2c(c1)OCO2)N/N=C/c1cc(Br)ccc1O	.	-	61	-	-	-
O=C(Nc1cnn(C23CC4CC(CC(C4)C2)C3)c1)c1cc(-c2ccccc2)on1	80.6	-	-	-	-	-
Cc1cccc(-c2nnc(NC(=O)c3ccc(Cl)cc3)o2)c1	89.1	-	121.5	-	.	-
C[C@@H]1CN([C@@H](C)CO)C(=O)c2cccc(NS(=O)(=O)c3ccc(F)cc3)c2O[C@H]1CN(C)S(=O)(=O)c1ccccc1	.	.	.	-	.	.
N#CC1=C(S)N(c2ccccc2)C(c2ccc(-c3cccc(Cl)c3)o2)NC1=O (centres undefined)	-	-	-	-	-	99
COc1ccc(S(=O)(=O)Nc2ccc3c(c2)CC(=O)N([C@@H](C)CO)C[C@H](C)[C@@H](CN(C)S(=O)(=O)c2ccccc2)O3)cc1	.	.	.	-	.	.
CN(C)C(=O)C[C@@H]1C=C[C@@H](NC(=O)C2CCC2)[C@H](CO)O1	.	-	.	-	.	.
O=C(NC1CCCCC1)N1CC(=O)N2[C@@H](CO)[C@@H](c3ccc(-c4ccccc4)cc3)[C@@H]2C1	.	-	.	.	.	.
CC(C)C(c1nnnn1Cc1ccco1)N1CCN(c2nc3ccccc3s2)CC1 (centres undefined)	.	39	-	-	-	.
CO[C@@H]1CN(C)C(=O)c2cc(NC(=O)C3CC3)ccc2OC[C@@H](C)N(Cc2ccccc2)C[C@@H]1C	.	-	.	-	.	.
COC(=O)c1cc(NC(=O)c2cc(-c3ccc(Cl)cc3)oc2C(F)(F)F)ccc1N1CCOCC1	-	-	59	-	-	-
NS(=O)(=O)c1ccc(NNC(=O)c2ccccc2C(=O)O)cc1	-	-	-	-	-	-
O=C(c1cc(-c2ccc(Br)cc2)nc2ccccc12)N1CCN(c2ccccc2O)CC1	.	-	59	-	-	-
O=C(O)c1ccccc1C(=O)NNc1ccc(Cl)cc1	91	-	-	-	-	-
Cc1nnsc1C(=O)N/N=C/c1ccc2ccccc2c1O	77.6	-	56.1	.	-	-
CCC/C=C(\CCC)C(NS(=O)(=O)c1ccc(C(F)(F)F)cc1)c1ccccc1 (centres undefined)	102	.	71	.	.	.
COc1cccc(S(=O)(=O)Nc2ccc3c(c2)[C@H]2C[C@@H](CC(=O)NCCc4ccccc4)O[C@H](CO)[C@H]2O3)c1	.	.	.	-	.	.
Cc1noc(C)c1S(=O)(=O)N(C)C[C@@H]1Oc2ccc(NS(=O)(=O)c3cn(C)cn3)cc2CC(=O)N([C@H](C)CO)C[C@@H]1C	.	-	.	-	.	.
SMILES	CSC inhib	FN deposition inh	SKKanGAS inh	PglD DTNB	PfHsp90 yeast 2	Rtt109 HAT inh
Cc1ccc(S(=O)(=O)N2CCN(C(=O)COc3ccc(NC(=O)c4ccco4)cc3)CC2)cc1	93.6	.	-	.	-	-
COc1cc(/C=C/C(=O)O)cc(S(=O)(=O)NCc2ccco2)c1OC	-	-	-	.	-	-
Cc1ccc(C)c(/C=N/NC(=S)NCCc2ccccc2)c1	-	-	54	-	-	-
O=C(CSc1nnc(-c2ccccc2O)n1Cc1ccccc1)NNC(=O)c1ccccc1O	133	-	-	.	-	-
O=C(N[C@@H]1C=C[C@@H](CC(=O)N2CCOCC2)O[C@@H]1CO)c1cccc(F)c1	.	-	.	-	.	.
C#CCOCCOCCOCCNc1nc(N2CCN(C(=O)CCCCCCCCCCNC(=O)[C@H]([C@@H](C)CC)n3cc(CCCCCN)nn3)CC2)nc(N2CCN(C(=O)CCCCCCCCCCNC(=O)[C@H]([C@@H](C)CC)n3cc(CCCCN=C(N)N)nn3)CC2)n1	-	.	.	-	-	-
CC(C)NC(=O)N(C)C[C@H]1Oc2ccc(NS(=O)(=O)c3cn(C)cn3)cc2CC(=O)N([C@H](C)CO)C[C@@H]1C	.	.	.	-	.	.
O=C(N/N=C/c1ccccn1)c1cc(-c2ccc(Br)cc2)nc2ccccc12	-	-	107	.	106	-
N#C[C@H]1[C@@H](c2ccc(-c3ccccc3F)cc2)[C@H](CO)N1C(=O)Cc1ccccc1	.	-	.	-	.	.
Cc1cccnc1NCc1ccc(O)c2ncccc12	-	-	67	-	.	-
CC1CC(C)C(=NNC(N)=O)C(C(O)CC2CCC(=O)NC2=O)C1 (centres undefined)	.	-	.	-	114	-
COc1ccccc1CNc1nc(NCc2ccccc2)nc2ccsc12	.	.	.	-	.	.
O=C(NNC(=O)c1ccc(O)cc1O)c1ccc(-c2ccccc2)cc1	-	-	-	-	-	-
C[C@@H]1CCCCO[C@H](CN(C)S(C)(=O)=O)[C@@H](C)CN([C@@H](C)CO)C(=O)c2cc(NS(C)(=O)=O)ccc2O1	.	.	.	-	.	.
COc1ccc(NC(=O)c2ccccc2F)cc1Cl	-	.	-	-	-	-
Cc1cc(N2C(=O)C(O)=C(C(=O)c3cc4ccccc4o3)C2c2ccc(Br)cc2)no1 (centres undefined)	-	-	87	-	-	-
CC(C)(C)c1cc(CSC(=S)NC2CCS(=O)(=O)C2)c(Br)c(C(C)(C)C)c1 (centres undefined)	97	.	96	-	-	-
Cc1cccc(NCc2ccc(O)c3ncccc23)c1C	-	-	-	.	-	-
CC(C)NC(=O)N(C)C[C@H]1Oc2ccc(NC(=O)CCN3CCOCC3)cc2CC(=O)N([C@@H](C)CO)C[C@H]1C	.	-	.	-	.	.
CC(C)C1OC2c3cccc4cccc(c34)C2N1c1ccccc1 (centres undefined)	-	-	79.8	-	-	-
O=C(CCS(=O)(=O)c1ccccc1)Nc1nc(-c2ccccn2)cs1	-	-	-	-	-	-
CSc1nc2ccc(S(=O)(=O)NC3CCCCC3)cc2s1	-	.	-	.	104	-
CCCOc1cccc(-c2cc(C(=O)N/N=C/c3ccccn3)c3ccccc3n2)c1	-	.	92	-	-	-
CCCC(=O)Nc1ccc2c(c1)OC[C@@H](C)N(Cc1cccc(F)c1)C[C@@H](C)[C@H](OC)CN(C)C2=O	.	-	.	-	.	.
O=C(Nc1ccc2c(c1)OCO2)N[C@@H]1CC[C@@H](CCNC(=O)C2CCOCC2)O[C@@H]1CO	.	-	.	-	.	.
SMILES	CSC inhib	FN deposition inh	SKKanGAS inh	PglD DTNB	PfHsp90 yeast 2	Rtt109 HAT inh
O=C(NCc1cccnc1)c1ccc(-c2ccc(Cl)cc2)o1	-	.	-	.	-	.
O=C(C[C@H]1C=C[C@H](NC(=O)CC2CC2)[C@@H](CO)O1)NCC(F)(F)F	.	-	.	-	.	.
Fc1ccc(CSc2ncnc3sc4c(c23)CCCC4)cc1	-	-	77	-	-	-
COc1ccc(S(=O)(=O)N(C)C[C@@H]2Oc3c(NC(=O)c4ccncc4)cccc3C(=O)N([C@H](C)CO)C[C@@H]2C)cc1	.	.	.	-	.	.
O=C(NC(=S)Nc1ccc(Cl)cn1)C(c1ccccc1)c1ccccc1	-	.	77	.	.	-
Cc1nc2c(-c3ccccc3)c[nH]n2c(=O)c1Cc1ccccc1	-	.	71	-	-	-
CNC[C@@H](Cc1ccccc1)NC[C@@H](CC1CCCCC1)NCCCc1ccccc1	111	-	64	-	-	-
